The record followed here is ChEMBL document CHEMBL3414513, “Synthesis and biological evaluation of betulonic acid derivatives as antitumor agents” (Eur J Med Chem, 2015).

Activity calls are given as the source filed them. No cut-off for these calls is given here.

Assay [1] concerns MGC-803. The assay is described as follows: Cytotoxicity against human MGC803 cells after 72 hrs by MTT assay. The assay is classed as functional, cell-based. The settings on record: for IC50: MGC-803, 72 h. In a few lines:
(§1)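 Cancer lines grown in RPMI 1640 with 10% heat-inactivated FBS, 37 °C, 5% CO2. Cells trypsinized at 80-90% confluence, seeded at 2×10^3/well overnight, then given compounds (DMSO stocks diluted in medium) at various concentrations for 72 h at 37 °C. Controls: 0.1% DMSO negative, adriamycin positive. MTT (5 mg/ml) added for 4 h, formazan dissolved in SDS 12 h, A595 read. IC50 from dose-response curves.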

Assay [2] is described as follows: (§2) Cytotoxicity against human PC3 cells after 72 hrs by MTT assay. It is filed as functional, cell-based. The settings on record: PC-3, 72 h. Put shortly: (§3)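 Cells trypsinized at 80-90% confluence, seeded at 2×10^3/well overnight, then given compounds (DMSO stocks diluted in medium) at various concentrations for 72 h at 37 °C. Controls: 0.1% DMSO negative, adriamycin positive. MTT (5 mg/ml) added for 4 h, formazan dissolved in SDS 12 h, A595 read. IC50 from dose-response curves.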

Assay [3] relates to PC-3. The description is as §2. It is filed as functional, cell-based. Put shortly:
as §3

Assay [4] relates to Bcap37. Put plainly: Cytotoxicity against human Bcap37 cells after 72 hrs by MTT assay. The following applies: for IC50: Bcap37, 72 h. The assay is classed as functional, cell-based. In a few lines: as §1
Background: Tetrazolium assays rely on reduction of a dye to a coloured formazan, in cell work by metabolically active cells.

Assay [5] deals with A-375. The assay is described as follows: Cytotoxicity against human A375 cells after 72 hrs by MTT assay. The following applies: for IC50: A-375, 72 h. The assay is classed as functional, cell-based. In a few lines: as §1
Assay [6] deals with MCF7. The assay is described as follows: Cytotoxicity against human MCF7 cells after 72 hrs by MTT assay. The settings on record: for IC50: MCF7, 72 h. The assay is classed as functional, cell-based. Put shortly:
as §1

Assay [7] has as its system MGC-803. Put plainly: Selectivity index, ratio of IC50 for mouse NIH/3T3 cells to IC50 for human MGC803 cells. The assay is classed as functional. Put shortly: (§4)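 Index is the IC50 in normal NIH3T3 cells divided by the IC50 in each cancer line. […] HCPT and adriamycin were used as positive controls.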
In assay [8] the test system is PC-3. Put plainly: Selectivity index, ratio of IC50 for mouse NIH/3T3 cells to IC50 for human PC3 cells. The assay is classed as functional. Put shortly: as §4
The subject of assay [9] is Bcap37. Put plainly: Selectivity index, ratio of IC50 for mouse NIH/3T3 cells to IC50 for human Bcap37 cells. The assay is classed as functional. In a few lines: as §4
The subject of assay [10] is A-375. Put plainly: Selectivity index, ratio of IC50 for mouse NIH/3T3 cells to IC50 for human A375 cells. It is filed as functional. In a few lines:
as §4

Assay [11] relates to MCF7. Put plainly: Selectivity index, ratio of IC50 for mouse NIH/3T3 cells to IC50 for human MCF7 cells. It is filed as functional. In a few lines:
as §4

Assay [12] has as its system MGC-803. Put plainly: Induction of apoptosis in human MGC803 cells at 5 uM after 12 to 48 hrs by acridine orange/ethidium bromide staining-based fluorescence microscopic analysis. The assay is classed as functional, cell-based. In a few lines:
(§5)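 MGC-803 cells at 5×10^4 cells/mL were seeded in 6-well plates. Medium was replaced with fresh medium plus 10% FBS containing compound, 5 µM for 12-48 h. Controls: HCPT 10 µM for 48 h, DMSO. Cells were washed with PBS and the coverslip was inverted onto 20 µL AO/EB stain (100 µg/mL). Fluorescence microscopy scored live, early apoptotic, late apoptotic and necrotic nuclei.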

Assay [13] concerns MGC-803. The assay is described as follows: Induction of apoptosis in human MGC803 cells assessed as necrotic cells at 5 uM after 12 to 48 hrs by acridine orange/ethidium bromide staining-based fluorescence microscopic analysis. It is filed as functional, cell-based. Put shortly:
as §5

For assay [14], the system named is MGC-803. Put plainly: Induction of apoptosis in human MGC803 cells assessed as appearance of compact condensed and crescent shaped cells at 5 uM after 12 to 48 hrs by Hoechst 33258 staining-based fluorescence microscopic analysis. It is filed as functional, cell-based. Put shortly: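 MGC-803 cells (5×10^4 cells/mL, 6-well plates) were treated at 5 µmol/L for 12-48 h in fresh medium with 10% FBS. Controls: HCPT 10 µM for 48 h, DMSO. Cells were fixed in 4% paraformaldehyde for 10 min and stained with Hoechst 33258 for 5 min. Fluorescence microscopy used 350 nm excitation and 460 nm emission.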

Assay [15] relates to MGC-803. Put plainly: Induction of apoptosis in human MGC803 cells assessed as DNA fragmentation at 5 uM after 12 to 48 hrs by TUNEL assay. It is filed as functional, cell-based. Put shortly:
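MGC-803 cells (5×10^4 cells/mL, 6-well) were exposed at 5 µM for 12-48 h. Controls: HCPT 10 µM for 48 h, DMSO. Colorimetric TUNEL: fixed in 4% paraformaldehyde 40 min, permeabilized on ice, endogenous peroxidase quenched with 0.3% H2O2/methanol 20 min. Then TdT plus biotin-dUTP 60 min at 37 °C, streptavidin-HRP 30 min, DAB 10 min. Brown precipitate scored by light microscopy.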

Assay [16] relates to MGC-803. Put plainly: Induction of apoptosis in human MGC803 cells assessed as apoptosis ratio at 10 uM after 36 hrs by Annexin V-FITC/propidium iodide staining-based flow cytometric analysis. The assay is classed as functional. In a few lines:
(§6)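 MGC-803 cells were treated at 10 µM, with 36 h among the time points; HCPT 10 µM served as positive control. Cells at 1×10^6/mL were washed in cold PBS and resuspended in 500 µL binding buffer. Staining used 5 µL Annexin V-FITC plus 5 µL PI for 20 min in the dark, then flow cytometry. Apoptosis ratio is early plus late apoptotic quadrants.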
In general terms: A flow cytometer gives signals particle by particle.

Assay [17] concerns MGC-803. Put plainly: Induction of apoptosis in human MGC803 cells at 10 uM by Annexin V-FITC/propidium iodide staining-based flow cytometric analysis. The assay is classed as functional, cell-based. The settings on record: TDE = time-dependent effect. In a few lines: as §6
The nature of assay [18]: Upregulation of p53 expression in human MGC803 cells at 2.5 to 10 uM after 12 hrs by Western blot analysis. It is filed as functional, cell-based. The following applies: MGC-803. In a few lines: (§7)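 MGC-803 cells were treated at 2.5, 5 or 10 µM for 12 h, then collected. Western blots were probed with anti-p53 and anti-Bax (1:500 to 1:1000), with β-actin as loading reference.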

The nature of assay [19]: Upregulation of Bax expression in human MGC803 cells at 2.5 to 10 uM after 12 hrs by Western blot analysis. It is filed as functional, cell-based. The following applies: MGC-803. Put shortly: as §7
Background: A western blot detects proteins with antibodies after separation by electrophoresis.

Assay [20] relates to MGC-803. Put plainly: Induction of apoptosis in human MGC803 cells assessed as activation of caspase-3 using Ac-[…]-pNA as probe at 2.5 to 10 uM after 12 hrs. It is filed as functional, cell-based. Put shortly: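 MGC-803 cells were treated at 2.5, 5 or 10 µM for 12 h. Cells (1×10^6/mL) were washed in cold PBS, lysed on ice for 25 min and spun at 18000 g for 15 min. Supernatant was mixed with reaction buffer and Ac-[…]-pNA and incubated at 37 °C for 2-3 h in the dark. A405 was read against a lysis/reaction buffer blank.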

Assay [21] relates to MGC-803. Put plainly: Induction of apoptosis in human MGC803 cells assessed as activation of caspase-9 using Ac-LEHD-pNA as probe at 2.5 to 10 uM after 12 hrs. The assay is classed as functional, cell-based. In a few lines: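 MGC-803 cells were treated at 2.5, 5 or 10 µM for 12 h. Cells were lysed on ice for 25 min and spun at 16000 g for 15 min. Supernatant was mixed with reaction buffer and Ac-LEHD-pNA and incubated at 37 °C for 2-3 h in the dark. A405 was read against a buffer blank.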

For assay [22], the system named is MGC-803. Put plainly: Induction of apoptosis in human MGC803 cells assessed as appearance of compact condensed and crescent shaped cells at 10 uM after 48 hrs by Hoechst 33258 staining-based fluorescence microscopic analysis. It is filed as functional, cell-based. In a few lines: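 MGC-803 cells seeded at 5×10^4 cells/mL in 6-well plates; medium replaced with fresh medium plus 10% FBS and compound (10 µM, 48 h), DMSO negative control. Cells washed, fixed in 4% paraformaldehyde 10 min, stained with Hoechst 33258 for 5 min, washed, then nuclear morphology viewed by fluorescence microscopy (excitation 350 nm, emission 460 nm).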

Assay [23] deals with MGC-803. Put plainly: Induction of apoptosis in human MGC803 cells assessed as DNA fragmentation at 10 uM after 48 hrs by TUNEL assay. It is filed as functional, cell-based. Put shortly: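 MGC-803 cells seeded at 5×10^4 cells/mL in 6-well plates; medium replaced with fresh medium plus 10% FBS and compound (10 µM, 48 h), DMSO negative control. Fixed in 4% paraformaldehyde 40 min, permeabilized 2 min on ice, peroxidase quenched (0.3% H2O2/methanol, 20 min RT), TdT/biotin-dUTP 60 min 37 °C, streptavidin-HRP 30 min, then DAB. Brown precipitate under light microscopy scored apoptotic.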

What is called IC50 is the midpoint of a concentration-inhibition curve. The low end stands for higher potency, the high end for lower potency. For the compound `C=C(C)[C@@H]1CC[C@]2(C(=O)OCCCCN3CCCCC3)CC[C@]3(C)[C@H](CC[C@@H]4[C@@]5(C)CCC(=O)C(C)(C)[C@@H]5CC[C@]43C)[C@@H]12`, the Activity result in assay [1] is “Dose-dependent effect”; in assay [3], “Dose-dependent effect”; in assay [4], “Dose-dependent effect”; in [5] it was “Dose-dependent effect”; in assay [6], “Dose-dependent effect”; in [16], 28.33%. The Activity entry in assay [17] is “tde”. In addition, the IC50 in [1] turned out to be 3.6 µM; in assay [2], 5.6 µM; in assay [4], 4.2 µM; in assay [5], 7.8 µM; in assay [6], 5.2 µM. Further, the “Ratio IC50” value in [7] was found to be 7.38; in [8], 4.75; in assay [9], 6.33; in assay [10] it was 3.41; in assay [11], 5.11. The outcome in [12], in assay [14], in assay [15], in [18], in assay [19] and in [20] was Active. Moreover, the outcome in [21] was Active. In [13], the outcome was inactive.

For `C=C(C)[C@@H]1CC[C@]2(C(=O)OCCN3CCN(C(=O)c4ccccc4)CC3)CC[C@]3(C)[C@H](CC[C@@H]4[C@@]5(C)CCC(=O)C(C)(C)[C@@H]5CC[C@]43C)[C@@H]12`, the Activity result in assay [1], in assay [3], in assay [4], in assay [5] and in assay [6] was “Dose-dependent effect” each time. Besides, the IC50 was found to be 5.3 µM in [1]; 4.1 µM in assay [2]; 7.4 µM in assay [4]; 6.3 µM in [5]; 4.7 µM in [6]. Moreover, the “Ratio IC50” value is listed as 7.62 in assay [7]; 9.85 in assay [8]; 5.46 in assay [9]; 6.41 in assay [10]; 8.6 in assay [11].

For the compound `C=C(C)[C@@H]1CC[C@]2(C(=O)OCCCCN(CC)CC)CC[C@]3(C)[C@H](CC[C@@H]4[C@@]5(C)CCC(=O)C(C)(C)[C@@H]5CC[C@]43C)[C@@H]12`, the Activity entry in assay [1], in assay [3], in assay [4], in assay [5] and in assay [6] was “Dose-dependent effect” in each case. Besides, the IC50 in [1] was found to be 3.8 µM; in assay [2] it was 4.4 µM; in assay [4], 5.2 µM; in assay [5] it was 9.2 µM; in [6], 7.9 µM. Further, the “Ratio IC50” value is given as 6.15 in assay [7]; 5.32 in assay [8]; 4.5 in assay [9]; 2.54 in [10]; 2.96 in assay [11].

Take `CC[C@@]1(O)C(=O)OCc2c1cc1n(c2=O)Cc2cc3cc(O)ccc3nc2-1` [HYDROXYCAMPTOTHECIN]: the Activity entry in assay [1], in assay [3], in [4] and in [5] was “Dose-dependent effect” throughout. Also, the IC50 in assay [1] was 29.1 µM; in assay [2], 34.5 µM; in assay [4], 28.1 µM; in [5] it was 27.8 µM; in assay [6] it was 48.2 µM. In addition, the outcome in [22] and in assay [23] was Active.
